Compound activity deposited in PubChem by several laboratories.
Most compounds without a hit are left out; they make up all but 3.8% or so of the library.
RGS4 act = potentiators or activators of RGS4; B-score at 10 µM; actives 0.92% (n = 310,000); HEK293 M3R/inducible RGS4, carbachol calcium flux Fluo4; hits give low values; AID 463111;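 active = B-score of the integrated calcium signal more than 4 SD below the library mean, with starting fluorescence not abnormally high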;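 note: negative B-score means reduced calcium response which marks RGS4 activation or potentiation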
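Material: M3R-expressing HEK293 line, RGS4 induced by doxycycline | Schedule: Overnight RGS4 induction, 30 min dye load 37 °C, 20 min compound RT | Measured by: Fluo4 fluorescence kinetic imaging of calcium | Read-out: Integrated calcium ratio converted to B score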
Lipid droplet = hepatic lipid droplet formation modulation; actives 0.4% (n = 240,000); AML12 mouse hepatocytes, oleate lipid droplets, BODIPY imaging; inhibition, % at 6.5 µM;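 active = lipid droplet intensity inhibited by at least 50%, with more than 500 cells counted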
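material = mouse AML12 hepatocyte cell line, fixed after treatment | also added = 100 µM oleic acid challenge | doses = compound at 6.5 µM only | schedule = overnight exposure | technique = Image-based BODIPY and DAPI two-channel analysis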
MrgX1 PAM = human MrgX1 positive allosteric modulation, primary screen; actives 0.63% (n = 310,000); B-score at 10 µM; MrgX1-HEK293, Fluo-4 calcium flux, FDSS; hits give high values; Q96LB2;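 active = plate-corrected calcium response at least 3 library SD above typical, normal starting fluorescence, not activating the receptor alone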;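 note: compound read alongside a low EC10 to EC30 dose of BAM8-22 agonist; peak minus trough fluorescence over baseline measured at the second addition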
Target sequence (Q96LB2 whole entry, looked up): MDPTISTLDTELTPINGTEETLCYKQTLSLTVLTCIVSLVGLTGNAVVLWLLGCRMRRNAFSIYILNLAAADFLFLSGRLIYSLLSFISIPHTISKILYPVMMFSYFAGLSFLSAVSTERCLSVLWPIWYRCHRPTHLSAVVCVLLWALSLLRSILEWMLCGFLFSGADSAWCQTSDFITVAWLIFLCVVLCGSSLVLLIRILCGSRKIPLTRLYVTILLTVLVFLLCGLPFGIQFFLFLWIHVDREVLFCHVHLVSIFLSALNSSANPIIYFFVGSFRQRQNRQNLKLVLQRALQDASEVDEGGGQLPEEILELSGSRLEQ
MrgX1 ag = agonists of human MrgX1 receptor. Q96LB2. MrgX1-HEK293 cells, Fluo-4 calcium fluorescence, agonist mode; hits give high values. B-score at 10 µM. actives 0.44% (n = 310,000);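 active = calcium response B-score plate-corrected fluorescence ratio at least 3 library SD, with starting fluorescence B-score inside 5 SD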
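Assay system: MrgX1-expressing HEK293 cells / Amount: fifteen thousand cells per well / Doses: test compound in the initial addition of three / Timing: cells plated overnight, dye loaded 0.5 h 37 °C, 0.5 h room temperature / Technique: kinetic calcium dye fluorescence, Fluo-4 NW / Control set: positive and negative controls per plate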
MrgX1 antagonist = antagonists of human MrgX1 receptor; Q96LB2; actives 1.3% (n = 310,000); MRGX1-HEK293 calcium flux, Fluo-4, BAM8-22 antagonism; hits give low values; B-score at 10 µM;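 active = calcium-response B-score plate-corrected more than 3 library SD below zero, starting fluorescence within 5 deviations, no agonist response on first addition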;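 note: peak minus trough fluorescence over baseline after final BAM8-22 challenge near maximal dose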
RGS4 inh = human RGS4 inhibition. P49798. HEK293 M3R/RGS4 inducible, Fluo-4 calcium flux; hits give high values; triggered by carbachol at its EC20. B-score at 10 µM. actives 0.45% (n = 310,000). AID 463165;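 active = B-score, a plate-corrected calcium signal, over three deviations above library mean, with baseline fluorescence within five deviations of library mean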;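 note: RGS4 expression induced by doxycycline in cells with stable M3 receptor; B-score is computed from the integrated fluorescence ratio over baseline after carbachol; higher B-score means a larger calcium signal and so more RGS4 inhibition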
Target sequence (P49798 whole entry, looked up): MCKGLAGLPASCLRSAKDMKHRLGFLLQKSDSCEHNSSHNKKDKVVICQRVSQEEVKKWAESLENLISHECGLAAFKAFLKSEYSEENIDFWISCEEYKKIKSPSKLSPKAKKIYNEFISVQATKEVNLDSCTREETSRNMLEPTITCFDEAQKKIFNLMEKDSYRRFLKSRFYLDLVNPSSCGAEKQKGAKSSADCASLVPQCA
RGS4 act valid = RGS4 activation, validation assay. shares compounds with RGS4 act. HEK293 M3R/RGS4 inducible, carbachol calcium flux Fluo4. inhibition, % at 10 µM. actives 89% (n = 1,100). AID 602282;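 active = inhibition above 3 SD of the buffer control wells, cut at about 41% in these data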;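 note: signal is the integrated peak-minus-minimum Fluo4 fluorescence over baseline ratio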
RGS4 act ctr = counter-screen for RGS4 activators: effect in non-induced cells. actives 82% (n = 1,100). shares compounds with RGS4 act. inhibition, % at 10 µM. HEK293 M3R non-induced RGS4, Fluo4 calcium flux; after carbachol challenge at its EC90;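 active = inhibition exceeding 3 SD of buffer-only control wells, cut at about 26% in these data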;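 note: percent drop in integrated peak-minus-baseline over baseline Fluo4 ratio after carbachol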
Starred values were filed as active, the others as inactive; i = inactive; . = not tested or not shown.

SMILES	RGS4 act	Lipid droplet	MrgX1 PAM	MrgX1 ag	MrgX1 antagonist	RGS4 inh	RGS4 act valid	RGS4 act ctr
c1ccc(OCc2ccc(CCCN3CCOCC3)cc2)cc1	-8.06*	8.1	i	i	i	i	57.5*	83.8*
O=C(NC(=S)NCCc1ccccc1)C1CCCCC1	i	-8.5	i	i	i	i	.	.
O=C(Nc1nnc(SCc2ccccc2)s1)c1cccc([N+](=O)[O-])c1	i	-2.5	i	i	i	i	.	.
CC(C)c1ccc(NC(=O)CCNS(=O)(=O)c2cccc3nsnc23)cc1	-8.02*	6.5	i	i	i	i	0.0	0.0
Cc1ccccc1-n1c(=O)c2c(n3cnnc13)-c1ccccc1CC21CCCCC1	i	.	i	i	i	i	.	.
COc1ccc(S(=O)(=O)NCC2CCCN(Cc3cn(C)nc3C)C2)cc1 (configuration not stated)	i	12.1	i	i	i	i	.	.
CCOC(=O)C1CCCN(C(=O)c2cc(-c3ccc(C)cc3)nc3ccccc23)C1 (configuration not stated)	-9.07*	-30.7	i	i	i	i	48.5*	0.0
CC(C)N1CCc2c(sc(NC(=O)c3ccc4ccccc4c3)c2C(N)=O)C1	i	-6.0	i	i	i	i	.	.
CCCCCCOc1ccc(-c2ccc(C#N)cn2)cc1	-7.93*	-10.5	i	i	i	i	71.0*	83.8*
CCCc1ncc(C(O)(c2ccccc2)c2ccc(C)cc2)n1C (configuration not stated)	-7.9*	-2.2	i	i	i	i	92.5*	62.8*
Cc1cc(C)c2nc3nc(C)c(C)cc3c(N)c2c1	-9.29*	-2.3	.	.	.	i	90.5*	64.8*
O=C(NCCC(NS(=O)(=O)OCC(Cl)(Cl)Cl)c1ccccc1)C(F)(F)F (configuration not stated)	i	-8.2	i	i	i	i	.	.
O=c1[nH]c(/C=C/c2ccc(Br)cc2)nc2ccccc12	i	13.3	i	i	i	i	.	.
CC1CCN(CCCCOc2ccccc2-c2ccccc2)CC1	-8.36*	-11.6	i	i	i	i	72.5*	83.8*
CC1CN(CCc2ccccc2)c2nc3c(c(=O)n(C)c(=O)n3C)n2C1 (configuration not stated)	i	1.6	i	i	i	i	.	.
CCOC(=O)[C@@H]1[C@H]2COc3ccc(Br)cc3[C@@H]2N2C(=O)N(c3ccc(C)cc3)C(=O)[C@]12C	i	-15.8	i	i	i	i	.	.
Fc1ccc(-n2nnnc2-c2cnc(-c3cccs3)nc2C(F)(F)F)cc1	-9.72*	.	i	i	i	i	73.5*	44.3*
CCCCC1=CC2=C(c3ccco3)C(=O)C(C)(OC(=O)c3ccc(OC)cc3)C(=O)C2=CN1Cc1ccc(OC)cc1 (configuration not stated)	i	2.6	.	.	.	i	.	.
O=C(c1cc(-c2ccco2)nc2ccccc12)N1CCN(c2ccc(F)cc2)CC1	i	-8.1	i	i	i	i	.	.
O=C1CCCN1CCCN1CC(C(=O)N(CCO)Cc2ccccc2)CCC1=O (configuration not stated)	i	0.3	i	i	i	i	.	.
COc1cccc(Cc2n[nH]c(=S)n2Cc2ccco2)c1	-10*	-0.7	i	i	i	i	60.5*	83.8*
CC1CCN(CC(=O)Nc2ccccc2-c2ccccc2)CC1	-9.14*	-3.3	i	i	i	i	91.5*	61.3*
CC(C)(C)S(=O)(=O)c1ccsc1C(=O)O	-15.9*	-7.1	i	i	i	i	0.0	0.0
Cc1cc(C)nc(NC(=S)NC(=O)c2ccccc2F)n1	i	.	i	i	i	i	.	.
CN=C1SC(CC(=O)Nc2cc(Cl)ccc2Cl)C(=O)N1C (configuration not stated)	i	-10.9	i	i	i	i	.	.
SMILES	RGS4 act	Lipid droplet	MrgX1 PAM	MrgX1 ag	MrgX1 antagonist	RGS4 inh	RGS4 act valid	RGS4 act ctr
Cc1ccc(CN(C)C(=O)c2cc(COc3ccc(F)cc3Cl)on2)o1	i	-5.0	i	i	i	i	.	.
COc1ccc(CNc2ccc(Br)cc2)cc1	i	-11.4	i	i	i	i	.	.
c1ccc(COc2ccc(CN3CCN(c4ccccn4)CC3)cc2)cc1	-8.32*	9.8	i	i	i	i	89.5*	58.3*
Fc1ccc(Oc2ncccn2)c(F)c1	i	17.0	i	i	i	i	.	.
c1ccc2c(-c3nc(C4CCCCC4)no3)cc(-c3ccncc3)nc2c1	-9.43*	-13.1	i	i	i	i	93.0*	84.8*
CC(=O)/C(C[N+]1(C)CCCCC1)=N\O	i	2.2	i	i	i	i	.	.
COc1cccc(NC(=O)CN(C)C(=O)c2cc(-c3cccc(Br)c3)nc3ccccc23)c1	-9.46*	.	i	i	i	i	84.5*	27.8*
COc1ccc(S(=O)(=O)N2CCCCC2)cc1NC(=O)C1COc2ccccc2O1 (configuration not stated)	-12.7*	.	i	i	i	i	74.0*	83.8*
CC(=O)Nc1ccc(C(=S)NCC2(N(C)C)CCCCC2)cc1	i	-1.2	i	i	i	i	.	.
O=C(COC(=O)c1ccco1)NCCNC(=O)COC(=O)c1ccco1	i	22.9	i	i	i	i	.	.
Cn1ncc(Cl)c1C(=O)Nc1nc2ccc(Cl)cc2s1	i	15.5	i	i	i	i	.	.
O=C(Nc1ccccc1-c1ccccc1)C(=O)Nc1ccccc1-c1ccccc1	i	18.4	i	i	i	i	.	.
O=C(OCCN1CCCC1)C1(c2ccccc2)CCCC1	-9.27*	14.4	.	.	.	i	94.0*	92.8*
O=C(NC1CC(=O)N(c2ccc(Cl)cc2)C1)C1CC1 (configuration not stated)	i	.	i	i	i	i	.	.
